From ChEMBL document CHEMBL1149663, “Design, synthesis and biological evaluation of 1,4-benzodiazepine-2,5-dione-based HDAC inhibitors” (Bioorg Med Chem Lett, 2007)
Calls of active or inactive are those of the source. No cut-off for these calls is given here.

Assays:
[1] = (§1) Antiproliferative activity against H661 cells after 48 hrs by XTT assay; assay type: functional, cell-based; settings: Homo sapiens, NCI-H661, 48 h
In short: (§2)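 Non-small cell lung cancer H661 cells were treated for 48 h, and proliferation was read by XTT assay as % of untreated control. Each analogue was run in three to four independent experiments, each in triplicate. IC50 was taken from the proliferation curves as the concentration giving 50% inhibition of proliferation.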

[2] = Antiproliferative activity against H661 cells at 5 uM after 48 hrs by XTT assay; assay type: functional, Homo sapiens, NCI-H661; in short: as §2
NCI-H661 = test: as §1; assay type: functional, cell-based; settings: Homo sapiens; in short: as §2

SMILES	IC50 [1] [µM]	Activity [2] [%]	Activity (NCI-H661)
O=C(CCCCCN1C(=O)c2ccccc2N(Cc2ccccc2)C(=O)[C@@H]1Cc1ccccc1)NO	6	40	–
O=C(CC/C=C/CN1C(=O)c2ccccc2N(Cc2ccccc2)C(=O)[C@@H]1Cc1ccccc1)NO	8	80	–
CC(/C=C/C(=O)NO)=C\[C@@H](C)C(=O)c1ccc(N(C)C)cc1 [TRICHOSTATIN]	0.085	–	–
Cc1cc(C)cc(CN2C(=O)[C@H](Cc3ccccc3)N(C/C=C/CCC(=O)NO)C(=O)c3ccccc32)c1	17	–	–
Cc1cc(C)cc(CN2C(=O)[C@H](Cc3ccccc3)N(CCCCCC(=O)NO)C(=O)c3ccccc32)c1	8	80	–
CN1C(=O)[C@H](Cc2ccccc2)N(CCCCCC(=O)NO)C(=O)c2ccccc21	–	–	inactive
O=C(CCCCCN1C(=O)c2ccccc2N(Cc2cccc3ccccc23)C(=O)[C@@H]1Cc1ccccc1)NO	16	–	–
